Results published in paper PMC8799559 (Advances in Therapy, 2021).

What was measured:
[1] = legacy model, 50 subjects receiving venetoclax + R ref 13; cited from earlier work
[2] = Population pharmacokinetics; format: in vivo, human
In short: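 Plasma drug measured by validated LC-MS/MS; LLOQ 2.08 or 2.18 ng/mL. Intensive sampling on cycle 1 day 4 and cycle 2 day 1, pre-dose to 8 h post-dose, plus pre-dose samples on cycle 1 day 8 and cycle 2 day 10. Prior model built on 505 subjects from eight studies applied by nonlinear mixed-effects (FOCEI). Checked by diagnostic plots, VPCs and NPDE.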

1L DLBCL = format: in vivo, human; settings: all-comers and BCL-2-IHC-positive subpopulations, logistic regression
In short: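 Phase 2 1L DLBCL patients (n = 199) given 800 mg test compound on a 10/21-day schedule with R-CHOP. PET-CT complete response assessed at the end-of-treatment visit, 6–8 weeks from day 1 of the last cycle. Logistic regression (logit link) on nominal AUCss; α = 0.05 for the exposure coefficient. Covariates added by forward stepwise selection at α = 0.01.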

[3] = phase 3 MURANO study, R/R CLL ref 19; cited from earlier work
tumor size = settings: cited from earlier work
[4] = fixed at legacy model estimate ref 13, cited from earlier work
[5] = system: circulating lymphocyte counts; settings: cited from earlier work
[6] = food effect on relative bioavailability

half-life ([2]; human, plasma, oral): 25.2 h | θV2/F,GO27878 (study effect on V2/F) ([2]; multiplicative CAVALLI study effect relative to legacy model): 2.33
SMILES: CC1(C)CCC(CN2CCN(c3ccc(C(=O)NS(=O)(=O)c4ccc(NCC5CCOCC5)c([N+](=O)[O-])c4)c(Oc4cnc5[nH]ccc5c4)c3)CC2)=C(c2ccc(Cl)cc2)C1 [venetoclax]
Increase of venetoclax CL/F by concomitant R administration [1]: 1.21 fold | Association between venetoclax AUCss nominal and PET-CR rates (1L DLBCL): No clear association | Increase in CL/F for venetoclax when co-administered with R [3]: 7% | EC50 for tumor size (tumor size): 0.146 µg/mL | θCL/F, moderate CYP3A inhibitor ([4]; covariate effect on CL/F): 0.84 | θCL/F, strong CYP3A inhibitor ([4]; covariate effect on CL/F): 0.18 | θCL/F,OATP1B3 inhibitor ([4]; covariate effect on CL/F): 0.85 | θV2/F, CLL/SLL/NHL ([4]; covariate effect on V2/F): 1.71 | θV2/F,SEX=female ([4]; covariate effect on V2/F): 0.68 | CL/F ([4]; final PopPK model): 447 L/day | Q/F ([4]; final PopPK model): 97.2 L/day | V2/F ([4]; final PopPK model): 118 L | V3/F ([4]; final PopPK model): 119 L | ka ([4]; first-order absorption rate constant): 3.72 day⁻¹ | θF1,FOOD=fasting [4, 6]: 0.34 | θF1,FOOD=fed [4, 6]: 1.23 | θF1,FOOD=high fat [4, 6]: 1.43 | θF1,FOOD=moderate fat [4, 6]: 1.31 | Variability (CV) of CL/F ([4]; inter-individual variability): CV = 39.1% | Variability (CV) of F1 ([4]; inter-individual variability): CV = 31.2% | Variability (CV) of V2/F ([4]; inter-individual variability): CV = 45.3% | ω^2CL/F ([4]; inter-individual variance): 0.15 | ω^2F1 ([4]; inter-individual variance): 0.10 | ω^2V2/F ([4]; inter-individual variance): 0.21 | σ^2add ([4]; residual variance, additive): 3.07 × 10^–7 | σ^2prop ([4]; residual variance, proportional): 0.22 | EC50 for circulating lymphocyte counts [5]: 0.00863 µg/mL
